# A selection: hits, their analogues and other compounds. The true share with any hit is near 1.8%.
# NSD2 HMT inh: NSD2 (human) methyltransferase inhibition | O96028 | AID 743445 | inhibition, % at 12.5 µM | 0.54% of 310,000 active | NSD2 peptide methylation, AlphaScreen, 120 min; in the data active = inhibition above about 50%
# MBD2 inh: inhibitors of human MBD2 binding to methylated oligonucleotide; AID 686964; TR-FRET; Q9UBB5; 0.31% of 370,000 active; inhibition, % at 4.4 µM; in the data active = inhibition above about 13%
# UHRF1 binding: human UHRF1 methylated DNA binding inhibitors. inhibition, % at 4.4 µM. Q96T88. AID 687016. UHRF1 binding to methylated oligo, TR-FRET. 0.75% of 370,000 active; in the data active = inhibition above about 21%;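 note: UHRF1 SRA domain binding a hemimethylated CpG hairpin DNA probe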
# Target sequence (Q96T88 whole entry, looked up, the tested form may be a part): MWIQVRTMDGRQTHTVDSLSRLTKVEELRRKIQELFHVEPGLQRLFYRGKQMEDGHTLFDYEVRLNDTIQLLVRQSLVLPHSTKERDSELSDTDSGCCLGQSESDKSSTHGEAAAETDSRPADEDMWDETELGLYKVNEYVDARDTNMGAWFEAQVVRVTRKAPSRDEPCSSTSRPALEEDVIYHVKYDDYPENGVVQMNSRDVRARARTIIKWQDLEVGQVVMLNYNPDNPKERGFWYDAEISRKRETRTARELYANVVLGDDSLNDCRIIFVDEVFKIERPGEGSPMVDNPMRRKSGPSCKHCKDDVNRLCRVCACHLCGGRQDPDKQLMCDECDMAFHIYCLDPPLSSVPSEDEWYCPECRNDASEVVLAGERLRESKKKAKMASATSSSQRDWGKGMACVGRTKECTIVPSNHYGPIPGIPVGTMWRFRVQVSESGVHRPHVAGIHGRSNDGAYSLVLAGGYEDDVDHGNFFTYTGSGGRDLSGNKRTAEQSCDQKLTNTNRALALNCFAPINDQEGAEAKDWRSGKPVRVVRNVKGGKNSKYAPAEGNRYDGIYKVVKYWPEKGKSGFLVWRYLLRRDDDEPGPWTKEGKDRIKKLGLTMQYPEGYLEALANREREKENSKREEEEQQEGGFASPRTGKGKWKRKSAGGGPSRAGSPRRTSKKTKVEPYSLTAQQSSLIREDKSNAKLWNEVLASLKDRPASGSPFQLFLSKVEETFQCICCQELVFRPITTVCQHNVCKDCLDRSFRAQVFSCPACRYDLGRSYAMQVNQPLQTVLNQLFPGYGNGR
# LEDGF integ inh: blocks HIV-1 LEDGF/p75-dependent DNA integration. TR-FRET IN-LEDGF/p75 DNA integration, Eu/Cy5. inhibition, % at 3.7 µM. 0.64% of 370,000 active;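 active = inhibition above the screen-wide mean plus 3 SD, cut at about 13% in these data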;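 note: signal is the Cy5 over europium emission ratio at 671 and 618 nm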
# Casp6 inh: caspase-6 (human) enzyme inhibition. P55212. purified caspase-6, Z-VEID-R110 cleavage fluorescence. inhibition, % at 12.5 µM. 0.53% of 350,000 active. AID 686996;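 active = mean inhibition across replicates at least about 35%, with every replicate also reaching that limit, limit read from the data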
# TDP2 inh: blocks human TDP2 phosphodiesterase activity; 0.34% of 370,000 active; AID 720702; O95551; recombinant TDP2, T5PNP hydrolysis, p-nitrophenol absorbance 415 nm; inhibition, % at 12.8 µM;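 active = inhibition above the mean of all tested compounds plus 3 SD, set per campaign, cut at about 25% in these data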
#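 System – recombinant human TDP2 · Amount – 120 nM TDP2 per well · Buffer or medium – Mg2+-containing Tris-HCl buffer, pH 7.5 · Reagent – T5PNP substrate, 5 mM · Dosing – 12.8 µM single point, 1% DMSO · Incubation – 2 h at 37 °C · Measured by – epi absorbance · Read-out basis – percent inhibition · Benchmarks – high control without enzyme, low control DMSO plus TDP2 · Repeats – singlicate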
# AlphaScreen art: AlphaScreen assay artifact in NSD2 counter-screen; shares compounds with NSD2 HMT inh; AC35, µM (titrated, usually from 10 µM); 9.4% of 1,500 active; AlphaScreen artifact counterscreen, preloaded methylated H4 peptide; AID 1053174; call rule not given here
# Hits are given with their value; n = inactive; x = no result given.
SMILES,NSD2 HMT inh,MBD2 inh,UHRF1 binding,LEDGF integ inh,Casp6 inh,TDP2 inh,AlphaScreen art
Cc1cc(Cl)cc(Br)c1OCCCN1C(=O)NC(C)(C)C1=O,72.7,n,n,n,x,n,n
O=C(NCC1CC1)[C@H]1[C@H](CO)[C@H]2Cn3c(ccc(-c4cccnc4)c3=O)[C@@H]1N2C(=O)C1CCCCC1,x,x,x,x,n,x,x
Cc1ccc(S(=O)(=O)N2CCCCC2CCNC(=O)C(=O)Nc2ccccc2F)cc1 (stereo not drawn),94.5,n,n,n,n,n,n
CO[C@@H]1CN(C)C(=O)c2ccc(NC(=O)c3cnccn3)cc2OC[C@@H](C)N(CCc2ccccc2)C[C@H]1C,x,x,x,x,n,x,x
N=C1C(c2nc(-c3ccc(F)cc3)cs2)=C(O)CN1Cc1ccc(Cl)cc1,127.7,n,n,n,x,n,n
COC1=C(C)C(=O)C2=C(C1=O)C1C3CC4=C(C(=O)C(OC)=C(C)C4=O)C(CNC(=O)C(C)=O)N3C(C#N)C(C2)N1C (stereo not drawn),74.9,n,n,n,n,n,n
CN(C(=S)NC(=O)C1(C)CC1(Cl)Cl)c1ccccc1 (stereo not drawn),58.6,n,n,n,x,n,n
COc1ccc2nc(CCN(C)C(=O)C3CCC(=O)N(Cc4cccc(F)c4)C3)[nH]c2c1 (stereo not drawn),n,n,n,n,n,n,x
Cc1cccc(-c2nnc(SCC(=O)c3ccc(O)cc3O)n2C)c1,96.4,n,n,n,n,n,n
CC1CCCCC12NC(=O)N(CC(=O)NC(=O)NCc1ccco1)C2=O (stereo not drawn),121.3,n,n,n,x,n,n
O=C(Cc1ccccn1)N[C@H]1CC[C@H](CCn2cc(-c3ccc(F)cc3)nn2)O[C@@H]1CO,x,x,x,x,n,x,x
CCOC(=O)c1cc(-c2ccc(F)cc2)nc2c1c(=O)[nH]c(=O)n2Cc1ccccc1,86.0,n,n,n,n,n,n
OC[C@H]1[C@H](c2ccc(-c3ccc(F)cc3)cc2)[C@H]2CN(Cc3cccnc3)CCCCN21,x,x,x,x,n,x,x
NC(=O)c1[nH]cnc1N=NN(CCO)Cc1ccccc1,68.7,n,n,n,n,n,n
COc1ccc(NC(=O)Nc2ccc3c(c2)[C@H]2C[C@H](CC(=O)N(C)C)O[C@@H](CO)[C@H]2O3)cc1,x,x,x,x,n,x,x
CO[C@H]1CN(C)C(=O)c2cc(NC(=O)Nc3c(C)noc3C)ccc2OC[C@H](C)N(CC2CC2)C[C@@H]1C,x,x,x,x,n,x,x
Cc1ccc(/C=C2\SC(=S)N(NS(=O)(=O)c3ccc(C)cc3)C2=O)cc1,n,n,n,n,n,n,x
CN(C[C@@H]1N[C@H](CO)[C@@H]1c1ccc(-c2cccc(F)c2)cc1)C(=O)C1CCC1,x,x,x,x,n,x,x
CCN(C(=S)Nc1cccnc1)c1cccc2ccccc12,100.1,n,n,n,n,n,n
CO[C@H]1CN(C)C(=O)c2cc(NC(C)=O)ccc2OC[C@@H](C)N(Cc2ccccn2)C[C@H]1C,x,x,x,x,n,x,x
CC(C)NC(=O)N(C)C[C@@H]1OCCCC[C@@H](C)Oc2ccc(NS(C)(=O)=O)cc2C(=O)N([C@H](C)CO)C[C@H]1C,x,x,x,x,n,x,x
CN1[C@H](C(=O)Nc2ccccc2)[C@@H](CO)[C@@H]2Cn3c(ccc(-c4ccc(F)cc4)c3=O)[C@@H]21,x,x,x,x,n,x,x
O=C(COc1ccccc1O)NCCN1CCOCC1,51.6,n,n,n,n,n,n
COc1ccc(NC(=S)Nc2cccc3cnccc23)cc1,54.5,n,n,n,x,n,n
CC(=O)N1CC=C2C(C#N)=C(N)C(C#N)(C#N)[C@H](c3ccoc3)[C@H]2C1,n,n,n,n,x,n,x
SMILES,NSD2 HMT inh,MBD2 inh,UHRF1 binding,LEDGF integ inh,Casp6 inh,TDP2 inh,AlphaScreen art
Cn1c(=O)cc2c3c(c(N4CCCCC4)ccc31)C(=O)c1ccccc1-2,71.0,n,n,n,n,n,7.83µM
Cc1c(C)c2cc(Cl)c(O)c(CN(C)C)c2oc1=O,118.7,n,n,n,x,n,n
CN(C)CCNc1ccc2nnn3c4ccc(O)cc4c(=O)c1c23,x,n,n,n,n,n,x
CCCC(=O)Nc1ccc2c(c1)OC[C@H](C)N(C(=O)C1CCCC1)C[C@H](C)[C@@H](OC)CN(C)C2=O,x,x,x,x,n,x,x
CC(C)N(C(=O)[C@H]1C[C@H](CC(=O)NCCc2ccccn2)C(=O)N2CCc3c([nH]c4cc(-c5ccco5)ccc34)[C@]12C)C(C)C,x,n,n,n,n,n,x
S=C(Nc1cccnc1)Nc1cccc2cnccc12,107.9,n,n,n,44.0,n,n
C[C@@H]1CCCCO[C@@H](CN(C)S(=O)(=O)c2ccc(F)cc2)[C@@H](C)CN([C@@H](C)CO)C(=O)c2cc(NC(=O)c3ccccc3)ccc2O1,x,x,x,x,n,x,x
CCCCNC(=O)C1c2ccccc2OCC(=O)N1Cc1ccccc1 (stereo not drawn),x,n,n,n,n,n,x
COc1ccccc1NC(=S)Nc1cccc2cnccc12,82.1,n,n,n,n,n,n
CC1CCN(C(=O)Cn2ncc3c([nH]c4ccccc43)c2=O)CC1,n,n,n,n,n,n,x
Cc1ccc(O)c(NC(=O)c2cc3nc4c(c(C(F)(F)F)n3n2)CCc2ccccc2-4)c1,69.8,n,n,n,x,n,n
O=C(c1ccccc1OCc1ccccc1Br)N1CCN(c2ncccn2)CC1,99.1,n,n,n,x,n,n
Cc1cc(=O)cc(C)n1-c1ccc(O)cc1,71.4,n,n,n,n,n,n
CCN(CC)CCCNc1cc(C)nc2cc(-c3cccs3)nn12,61.6,n,n,n,n,n,n
Cc1cc(Cl)c(OCCN2C(=O)NC(C)(C)C2=O)c(Br)c1,70.6,n,n,n,x,n,n

# Screening data deposited in PubChem by several laboratories.
